Test results from ChEMBL document CHEMBL1129428 (J Med Chem, 1996).
Where “and” joins values, the source holds several entries; their conditions need not be identical. Identical values can stand only once.

Key:
Mus musculus [1] = test: Anticonvulsant activity after intraperitoneal injection into mice by using MES screen test after 0.5 hr; assay type: functional
Mus musculus [2] = test: Anticonvulsant activity after intraperitoneal injection into mice measured in a maximal electroshock scree (MES) screen; assay type: functional
Mus musculus [3] = test: Toxicity after intraperitoneal injection into mice by using toxicity screen test after 0.5 hr; assay type: organism-based; settings: in vivo, ip
In short: (§1)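 Mice injected intraperitoneally at 30, 100 and 300 mg/kg and examined 0.5 and 4 h afterwards. Each entry is the minimum dose giving activity (MES protection, scPTZ protection, or rotorod failure for neurotoxicity) in half or more of the mice. Activity is called absent if nothing occurs at 300 mg/kg.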

Mus musculus [4] = test: Compound was tested for toxicity after intraperitoneal injection into mice by using toxicity screen test after 4 hr; assay type: organism-based; settings: in vivo, ip; in short: as §1
Rattus norvegicus [5] = test: Compound was tested for anticonvulsant activity after Oral Administration into Rats by using MES screen test after 0.25h,dose 12.5 mg/kg; No activity was demonstarted; assay type: functional, organism-based; parameters: dose 12.5 mg/kg
In short: (§2)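 Rats received the compound orally. […] Rats were tested in the MES screen at 0.25, 0.5, 1, 2 and 4 h. Each value is the number of rats protected out of 4. The test followed NINDS procedures.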

Rattus norvegicus [6] = test: Compound was tested for anticonvulsant activity after Oral Administration into Rats by using MES screen test after 4h,dose 12.5 mg/kg; number of rats out of four which were protected; assay type: functional; in short: as §2
Rattus norvegicus [7] = test: Anticonvulsant activity after oral administration into rats; assay type: functional; parameters: concentration or dose not given beside the values
Rattus norvegicus [8] = test: Compound was tested for anticonvulsant activity after Oral Administration into Rats by using MES screen test after 1h,dose 12.5 mg/kg; number of rats out of four which were protected; assay type: functional; in short: as §2
Rattus norvegicus [9] = test: Compound was tested for anticonvulsant activity after Oral Administration into rat by using MES screen test after 1 hr; assay type: functional
In short: (§3)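 Rats dosed orally, typically at 50 mg/kg first, then mostly 12.5 mg/kg (some compounds at 30 mg/kg), and tested by maximal electroshock. Four rats per compound, scored at 0.25, 0.5, 1, 2 and 4 h as the number of rats protected out of 4.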

[10] = Compound was tested for toxicity after oral administration in rat by using neurotoxicity screen test after 0.25-24 hr; assay type: organism-based; settings: in vivo
In short: (§4)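 Rat neurotoxicity after oral dosing, observed at 0.25, 0.5, 1, 2, 4, 6, 8 and 24 h (8 h omitted for one compound).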

[11] = (§5) Protection index = TD50/ED50 (MES); assay type: ADME, organism-based; settings: rat, in vivo; read-out: PI
Rattus norvegicus [12] = test: Compound was tested for anticonvulsant activity after Oral Administration into Rats by using MES screen test after 2h,dose 12.5 mg/kg; number of rats out of four which were protected; assay type: functional; in short: as §2
[13] = Partition coefficient (logP); assay type: physicochemical; settings: octanol/water
In short: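 Partition between 1-octanol and buffer at pH 7.4, with solutions prepared in 1-octanol before buffer is added. Quantified by UV, using λmax and ε values measured in 1-octanol.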

Rattus norvegicus [14] = test: Compound was tested for anticonvulsant activity after Oral Administration into Rats by using MES screen test after 4h,dose 50 mg/kg; No activity was demonstarted; assay type: functional, organism-based; parameters: dose 50 mg/kg; in short: as §2
Rattus norvegicus [15] = test: Compound was tested for anticonvulsant activity after Oral Administration into Rats by using MES screen test after 2h,dose 50 mg/kg; No activity was demonstarted; assay type: functional, organism-based; parameters: dose 50 mg/kg; in short: as §2
Rattus norvegicus [16] = test: Compound was tested for anticonvulsant activity after Oral Administration into Rats by using MES screen test after 0.25h,dose 50 mg/kg; No activity was demonstarted; assay type: functional, organism-based; parameters: dose 50 mg/kg; in short: as §2
Rattus norvegicus [17] = test: Compound was tested for anticonvulsant activity after Oral Administration into Rats by using MES screen test after 0.5h,dose 50 mg/kg; No activity was demonstarted; assay type: functional, organism-based; parameters: dose 50 mg/kg; in short: as §2
Rattus norvegicus [18] = test: Compound was tested for anticonvulsant activity after Oral Administration into Rats by using MES screen test after 1h,dose 50 mg/kg; No activity was demonstarted; assay type: functional, organism-based; parameters: dose 50 mg/kg; in short: as §2
Mus musculus [19] = test: Anticonvulsant activity after intraperitoneal injection into mice by using scPTZ screen after 0.5 hr; assay type: functional
Mus musculus [20] = test: Compound was tested for anticonvulsant activity after intraperitoneal injection into mice by using MES screen test after 1 hr; assay type: functional; settings: ip
In short: (§6)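 Quantitative intraperitoneal mouse testing in the MES, scPTZ or rotorod neurotoxicity screens at the peak time given for each compound (0.25–2 h). ED50 or TD50 reported in mg/kg with 95% CI and slope (SE).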

Mus musculus [21] = test: Compound was tested for anticonvulsant activity after intraperitoneal injection into mice by using scPTZ screen test after 2 hr; assay type: functional; settings: ip; in short: as §6
[22] = Compound was tested for toxicity after intraperitoneal injection into mice by using neurotoxicity screen test after 2 hr; assay type: organism-based; settings: mouse, in vivo, ip; in short: as §6
Rattus norvegicus [23] = test: Compound was tested for anticonvulsant activity after Oral Administration into rat by using MES screen test after 2 hr; assay type: functional; in short: as §3
[24] = Compound was tested for toxicity after oral administration in rat by using neurotoxicity screen test after 4 hr; assay type: organism-based; settings: in vivo; in short: as §4
[25] = Protection index = TD50/ED50; assay type: ADME; settings: read-out: PI
Rattus norvegicus [26] = species on record: Rattus norvegicus; test: as §5; assay type: ADME, organism-based; settings: in vivo
Rattus norvegicus [27] = test: Compound was tested for anticonvulsant activity after Oral Administration into Rats by using MES screen test after 4h,dose 30 mg/kg; number of rats out of four which were protected; assay type: functional; in short: as §2
Rattus norvegicus [28] = test: Compound was tested for anticonvulsant activity after Oral Administration into Rats by using MES screen test after 0.25h,dose 30 mg/kg; No activity was demonstarted; assay type: functional, organism-based; parameters: dose 30 mg/kg; in short: as §2
Rattus norvegicus [29] = test: Compound was tested for anticonvulsant activity after Oral Administration into Rats by using MES screen test after 2h,dose 30 mg/kg; number of rats out of four which were protected; assay type: functional; in short: as §2
Rattus norvegicus [30] = test: Compound was tested for anticonvulsant activity after Oral Administration into Rats by using MES screen test after 0.5h,dose 30 mg/kg; number of rats out of four which were protected; assay type: functional; in short: as §2
Rattus norvegicus [31] = test: Compound was tested for anticonvulsant activity after Oral Administration into Rats by using MES screen test after 1h,dose 30 mg/kg; number of rats out of four which were protected; assay type: functional; in short: as §2
Mus musculus [32] = test: Compound was tested for anticonvulsant activity after intraperitoneal injection into mice by using scPTZ screen test after 0.25 hr; assay type: functional; settings: ip; in short: as §6
[33] = Compound was tested for toxicity after oral administration in rat by using neurotoxicity screen test after 2 hr; assay type: organism-based; settings: in vivo; in short: as §4
[34] = as §5; assay type: ADME; settings: read-out: TI
[35] = Protection index = TD50/ED50 (MES); settings: mouse, in vivo; read-out: PI
Mus musculus [36] = test: Anticonvulsant activity after intraperitoneal injection into mice by using scPTZ screen test after 4 hr; assay type: functional
Rattus norvegicus [37] = test: Compound was tested for anticonvulsant activity after Oral Administration into Rats by using MES screen test after 0.25h,dose 30 mg/kg; number of rats out of four which were protected; assay type: functional; in short: as §2
Rattus norvegicus [38] = test: Compound was tested for anticonvulsant activity after Oral Administration into Rats by using MES screen test after 2h,dose 30 mg/kg; No activity was demonstarted; assay type: functional, organism-based; parameters: dose 30 mg/kg; in short: as §2
Rattus norvegicus [39] = test: Compound was tested for anticonvulsant activity after Oral Administration into Rats by using MES screen test after 0.5h,dose 30 mg/kg; No activity was demonstarted; assay type: functional, organism-based; parameters: dose 30 mg/kg; in short: as §2
Rattus norvegicus [40] = test: Compound was tested for anticonvulsant activity after Oral Administration into Rats by using MES screen test after 1h,dose 30 mg/kg; No activity was demonstarted; assay type: functional, organism-based; parameters: dose 30 mg/kg; in short: as §2

Structure (SMILES) | Dose (Mus musculus [1]) [mg/kg] | Dose (Mus musculus [2]) [mg/kg] | Dose (Mus musculus [3]) [mg/kg] | Dose (Mus musculus [4]) [mg/kg] | Activity (Rattus norvegicus [5]) | Activity (Rattus norvegicus [6]) | Activity (Rattus norvegicus [7]) | Activity (Rattus norvegicus [8]) | ED50 (Rattus norvegicus [9]) [mg/kg] | Activity (Rattus norvegicus [12]) | logP [13] | Dose (Mus musculus [19]) [mg/kg] | ED50 (Mus musculus [20]) [mg/kg] | TD50 at 2 h [22] [mg/kg] | ED50 (Rattus norvegicus [23]) [mg/kg] | Activity (Rattus norvegicus [27]) | also measured
Cc1cccc(Oc2ccc(/C=N/NC(N)=O)cc2)c1 | 30 | 100 | 100 | 300 | No activity | 2 | 4 | 4 | 3.07 | 3 | – | – | – | – | – | – | TD50 [10]: > 500 mg/kg; selectivity ratio [11]: > 163
NC(=O)N/N=C\c1cccc(Oc2ccccc2)c1 | – | 300 | – | – | – | – | – | – | – | – | 2.07 | – | – | – | – | – | Activity (Rattus norvegicus [14]): No activity; Activity (Rattus norvegicus [15]): No activity; Activity (Rattus norvegicus [16]): No activity; Activity (Rattus norvegicus [17]): No activity; Activity (Rattus norvegicus [18]): No activity
CC/C(=N/NC(N)=O)c1ccc(Oc2ccc(F)cc2)cc1 | 30 | 30 | 300 | 100 | No activity | 4 | 2 | 4 | – | 4 | – | 100 | 5.46 | 35.3 | 4.25 | – | ED50 (Mus musculus [21]): 12.8 mg/kg; TD50 at 4 h [24]: > 72 mg/kg; selectivity ratio [25]: 2.75; PI (Rattus norvegicus [26]): 6.45 and 16.9
C/C(=N/NC(N)=O)c1ccc(Sc2ccccc2)cc1 | 100 | 100 | – | – | – | – | – | – | 16.6 | – | – | 300 | – | – | – | 4 | Activity (Rattus norvegicus [28]): No activity; Activity (Rattus norvegicus [29]): 4; Activity (Rattus norvegicus [30]): 4; Activity (Rattus norvegicus [31]): 4
C/C(=N/NC(N)=O)c1ccc(Oc2ccc(F)cc2)cc1 | 30 | 30 | 300 | 100 | No activity | 4 | 4 | 4 | – | 4 | 2.03 | 100 | 11.6 | 60.7 | 3.37 | – | ED50 (Mus musculus [32]): > 80 mg/kg; TD50 at 2 h [33]: 109 mg/kg; selectivity ratio [34]: 32.3; selectivity ratio [35]: 5.22
O=CN/N=C/c1ccc(Sc2ccc(F)cc2)cc1 | 100 | 100 | – | 300 | – | – | – | – | – | – | – | – | – | – | – | 1 | Dose (Mus musculus [36]): 300 mg/kg; Activity (Rattus norvegicus [37]): 1; Activity (Rattus norvegicus [38]): No activity; Activity (Rattus norvegicus [39]): No activity; Activity (Rattus norvegicus [40]): No activity
